Test system: Bel-7402
Experiment: Antiproliferative activity against human Bel7402 cells after 24 hrs by MTT assay
Type: functional, cell-based
Details: Bel-7402, 24 h
Summary of the method: (§1)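 Cells plated at 1 × 10⁴ per well and cultured 24 h at 37 °C, 5% CO₂. Medium then replaced with fresh medium containing compound at varying concentrations, five wells per concentration, and incubated 24 h. MTT (5 mg/mL in phosphate buffer pH 7.4) added for 4 h at 37 °C. Absorbance read at 570 nm, blanked on cell-free medium. IC50 is 50% growth inhibition versus untreated control; mean ± SD, n = 3.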

| SMILES | IC50 |
| --- | --- |
| CC(=O)OC[C@H]1O[C@@H](n2nc(-c3ccccc3)n(/N=C/c3ccccc3)c2=S)[C@H](OC(C)=O)[C@@H](OC(C)=O)[C@@H]1OC(C)=O | 10.7 µM |
| Oc1ccc(/C=N/n2c(-c3ccccc3)n[nH]c2=S)cc1 | 25.2 µM |
| COc1cc(/C=N/n2c(-c3ccccc3)n[nH]c2=S)ccc1O | 19.6 µM |
| O=c1[nH]cc(F)c(=O)[nH]1 [FLUOROURACIL] | 4.7 µM |
| S=c1[nH]nc(-c2ccccc2)n1/N=C/c1ccccc1 | 22.5 µM |
| S=c1[nH]nc(-c2ccccc2)n1/N=C/c1ccc(Cl)cc1 | 24 µM |

Test system: MCF7
Experiment: Antiproliferative activity against human MCF7 cells after 24 hrs by MTT assay
Type: functional, cell-based
Details: MCF7, 24 h
Summary of the method: as §1

| SMILES | IC50 |
| --- | --- |
| CC(=O)OC[C@H]1O[C@@H](n2nc(-c3ccccc3)n(/N=C/c3ccccc3)c2=S)[C@H](OC(C)=O)[C@@H](OC(C)=O)[C@@H]1OC(C)=O | 18 µM |
| Oc1ccc(/C=N/n2c(-c3ccccc3)n[nH]c2=S)cc1 | 29.9 µM |
| COc1cc(/C=N/n2c(-c3ccccc3)n[nH]c2=S)ccc1O | 26.3 µM |
| O=c1[nH]cc(F)c(=O)[nH]1 [FLUOROURACIL] | 4.3 µM |
| S=c1[nH]nc(-c2ccccc2)n1/N=C/c1ccccc1 | 31.8 µM |
| S=c1[nH]nc(-c2ccccc2)n1/N=C/c1ccc(Cl)cc1 | 30.5 µM |
